Results as given in ChEMBL document CHEMBL4028876, “Discovery of a Novel Piperidine-Based Inhibitor of Cholesteryl Ester Transfer Protein (CETP) That Retains Activity in Hypertriglyceridemic Plasma” (J Med Chem, 2017).

Key:
[1] = molecular target: T1, Cholesteryl ester transfer protein (Homo sapiens) (UniProt P11597); assay: Inhibition of CETP in human plasma at 100 uM measured every 30 mins for 120 mins by fluorescence method
T1 sequence (whole entry): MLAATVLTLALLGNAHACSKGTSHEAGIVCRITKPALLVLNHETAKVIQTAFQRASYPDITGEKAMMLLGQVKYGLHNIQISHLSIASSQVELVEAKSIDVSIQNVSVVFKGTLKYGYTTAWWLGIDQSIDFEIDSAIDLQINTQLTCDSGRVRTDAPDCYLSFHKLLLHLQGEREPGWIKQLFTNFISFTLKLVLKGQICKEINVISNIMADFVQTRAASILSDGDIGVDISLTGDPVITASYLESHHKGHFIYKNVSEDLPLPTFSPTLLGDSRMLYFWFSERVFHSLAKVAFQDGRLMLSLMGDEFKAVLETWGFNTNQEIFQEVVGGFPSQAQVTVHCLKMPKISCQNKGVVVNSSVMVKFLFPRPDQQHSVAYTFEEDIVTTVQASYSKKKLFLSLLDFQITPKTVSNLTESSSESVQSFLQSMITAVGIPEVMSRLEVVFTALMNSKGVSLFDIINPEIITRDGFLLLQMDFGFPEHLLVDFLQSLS
In short: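 Pooled EDTA plasma from healthy male donors (final 50%) with compound in DMSO (final 1%). The reaction is started with fluorescent donor solution. Ex/em 485/535 nm, read every 30 min for 120 min at 37 °C. Activity is the 30–90 min slope. Torcetrapib (1 or 10 µM) and DMSO define 100% and 0% inhibition. IC50 is fitted to duplicate wells by a logistic equation.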

[2] = molecular target: T2, Cholesteryl ester transfer protein (Homo sapiens, UniProt P11597); assay: Inhibition of CETP in human plasma measured every 30 mins for 120 mins by fluorescence method
T2 sequence (P11597 whole entry): T1 sequence (whole entry)
In short: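 Pooled EDTA plasma from healthy male donors (final 50%) with compound in DMSO (final 1%). The reaction is started with fluorescent donor solution. Activity is the 30–90 min slope. IC50 is fitted to duplicate wells by a logistic equation.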

[3] = 1-Octanol-phosphate buffered saline partition coefficient, log D of compound at […] by tandem mass spectrometry method; format: physicochemical
[4] = Half life in Sprague-Dawley rat at 1 mg/kg, iv or 3 mg/kg, po by LC-ESI-MS/MS analysis; format: ADME, organism-based; settings: in vivo
In short: (§1)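 Conscious 7-week-old male Sprague-Dawley rats on standard diet with free water. Dosing is 1 mg/kg iv bolus in N-methylpyrrolidin-2-one/PEG 200, or 3 mg/kg oral suspension in 0.5% aqueous methylcellulose. Blood is sampled at various time points after administration.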

[5] = Clearance in Sprague-Dawley rat plasma at 1 mg/kg, iv or 3 mg/kg, po by LC-ESI-MS/MS analysis; format: ADME, organism-based; in short: as §1
[6] = Volume of distribution in Sprague-Dawley rat at 1 mg/kg, iv or 3 mg/kg, po by LC-ESI-MS/MS analysis; format: ADME, organism-based; settings: in vivo; in short: as §1
[7] = AUC (infinity) in Sprague-Dawley rat at 1 mg/kg, iv or 3 mg/kg, po by LC-ESI-MS/MS analysis; format: ADME, organism-based; settings: in vivo; in short: as §1
[8] = Oral bioavailability in Sprague-Dawley rat at 3 mg/kg by LC-ESI-MS/MS analysis; format: ADME, organism-based; settings: in vivo; in short: as §1
Cytochrome P450 3A4 [9] = molecular target: T3, Cytochrome P450 3A4 (Homo sapiens, UniProt P08684); assay: Inhibition of CYP3A4 (unknown origin) in the presence of midozolam; format: ADME
T3 sequence (P08684 whole entry): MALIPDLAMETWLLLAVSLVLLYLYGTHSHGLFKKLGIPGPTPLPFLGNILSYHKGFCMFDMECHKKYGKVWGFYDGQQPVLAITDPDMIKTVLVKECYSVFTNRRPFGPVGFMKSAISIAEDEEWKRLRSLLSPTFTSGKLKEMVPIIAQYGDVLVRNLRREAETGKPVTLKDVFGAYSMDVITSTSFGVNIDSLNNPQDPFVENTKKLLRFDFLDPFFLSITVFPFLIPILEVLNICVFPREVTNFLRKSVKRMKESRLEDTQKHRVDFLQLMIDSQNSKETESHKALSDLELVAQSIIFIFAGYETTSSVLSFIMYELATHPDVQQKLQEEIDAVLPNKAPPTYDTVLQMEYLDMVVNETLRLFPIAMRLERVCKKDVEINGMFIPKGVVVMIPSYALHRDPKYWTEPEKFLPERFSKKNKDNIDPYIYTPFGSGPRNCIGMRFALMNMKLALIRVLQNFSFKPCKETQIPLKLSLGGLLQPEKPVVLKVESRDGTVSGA

Cytochrome P450 3A4 [10] = molecular target: T3, Cytochrome P450 3A4; assay: Inhibition of CYP3A4 (unknown origin) in the presence of testosterone; format: ADME
Cytochrome P450 2D6 = Cytochrome P450 2D6 (Homo sapiens, UniProt P10635); assay: Inhibition of CYP2D6 (unknown origin); format: ADME
Cytochrome P450 2D6, sequence (P10635 whole entry): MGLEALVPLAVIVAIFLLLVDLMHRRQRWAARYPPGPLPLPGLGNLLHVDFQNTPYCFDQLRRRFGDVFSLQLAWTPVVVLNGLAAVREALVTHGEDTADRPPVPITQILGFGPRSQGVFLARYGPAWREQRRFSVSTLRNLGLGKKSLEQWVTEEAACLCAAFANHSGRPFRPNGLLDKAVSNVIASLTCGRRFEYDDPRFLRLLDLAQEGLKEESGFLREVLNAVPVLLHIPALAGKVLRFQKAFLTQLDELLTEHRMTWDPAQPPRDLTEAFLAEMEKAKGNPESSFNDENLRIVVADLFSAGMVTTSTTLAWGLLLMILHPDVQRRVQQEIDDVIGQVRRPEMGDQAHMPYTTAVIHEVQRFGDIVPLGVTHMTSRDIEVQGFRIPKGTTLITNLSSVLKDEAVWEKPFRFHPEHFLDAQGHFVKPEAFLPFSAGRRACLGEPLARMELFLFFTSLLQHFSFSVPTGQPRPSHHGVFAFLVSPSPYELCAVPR

Cytochrome P450 2C9 = Cytochrome P450 2C9 (Homo sapiens, UniProt P11712); assay: Inhibition of CYP2C9 (unknown origin); format: ADME
Cytochrome P450 2C9, sequence (P11712 whole entry): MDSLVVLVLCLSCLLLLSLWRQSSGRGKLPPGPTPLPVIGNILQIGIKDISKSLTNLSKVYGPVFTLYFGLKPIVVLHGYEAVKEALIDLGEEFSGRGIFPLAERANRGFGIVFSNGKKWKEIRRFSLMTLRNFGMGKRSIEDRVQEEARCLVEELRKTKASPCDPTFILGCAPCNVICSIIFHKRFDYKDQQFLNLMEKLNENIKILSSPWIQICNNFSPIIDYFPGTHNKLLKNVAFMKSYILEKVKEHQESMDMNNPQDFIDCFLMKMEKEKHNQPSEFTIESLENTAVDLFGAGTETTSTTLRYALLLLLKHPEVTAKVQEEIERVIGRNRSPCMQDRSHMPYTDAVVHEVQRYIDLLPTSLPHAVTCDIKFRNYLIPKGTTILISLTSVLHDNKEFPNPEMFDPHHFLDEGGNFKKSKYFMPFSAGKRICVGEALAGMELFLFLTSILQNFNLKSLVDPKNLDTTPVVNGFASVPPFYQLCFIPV

**Q.** Which inhibition [1] does the source give for `CC[C@@H]1C[C@H](N(Cc2cc(C(F)(F)F)cc(C(F)(F)F)c2)C(=O)OC)CCN1C(=O)OC(C)(C)C` (racemic) here?
**A.** The inhibition was 70%.

**Q.** With `CCC(CC)CC1(C(=O)Nc2ccccc2SC(=O)C(C)C)CCCCC1` [DALCETRAPIB] as the molecule, how does the IC50 [2] read?
**A.** Its IC50 is 4.1 µM.

**Q.** What about the logD [3] of the same molecule?
**A.** The logD was over 6.

**Q.** With `CC[C@@H]1C[C@H](N(Cc2cc(Cl)cc(C(F)(F)F)c2)c2ncc(Br)cn2)C[C@H](Cc2ccccc2)N1C(=O)OC(C)(C)C` (racemic) as the molecule, how does the IC50 [2] read?
**A.** The IC50 was 0.24 µM.

**Q.** Which IC50 [2] does the source give for `CC[C@@H]1C[C@H](N(Cc2cc(C(F)(F)F)cc(C(F)(F)F)c2)C(=O)OC)C[C@H](CC)N1C(=O)OC(C)(C)C` here?
**A.** Its IC50 is 1.3 µM.

**Q.** For `CC[C@@H]1C[C@H](N(Cc2cc(C(F)(F)F)cc(C(F)(F)F)c2)c2ncc(N3CCOCC3)cn2)C[C@H](CC)N1C(=O)O[C@H]1CC[C@H](C(=O)O)CC1`, which IC50 [2] is on record?
**A.** Its IC50 is 0.15 µM.

**Q.** What about the half-life [4] of the same molecule?
**A.** The half-life was 5.6 h.

**Q.** What about the clearance [5] of the same molecule?
**A.** Its clearance is 0.09 L/h/kg.

**Q.** What about the Vd [6] of the same molecule?
**A.** The Vd was 0.67 L/kg.

**Q.** And the AUC(0-inf) [7]?
**A.** The AUC(0-inf) was 28.5 µM·h.

**Q.** What about the bioavailability [8] of the same molecule?
**A.** The bioavailability was 58%.

**Q.** What about the IC50 (Cytochrome P450 3A4 [9]) of the same molecule?
**A.** Its IC50 is 25 µM.

**Q.** And the IC50 (Cytochrome P450 3A4 [10])?
**A.** Its IC50 is over 50 µM.

**Q.** And the IC50 (Cytochrome P450 2D6)?
**A.** Its IC50 is over 50 µM.

**Q.** What about the IC50 (Cytochrome P450 2C9) of the same molecule?
**A.** The IC50 was over 50 µM.

**Q.** Which IC50 [2] does the source give for `CC[C@@H]1C[C@H](N(Cc2cc(C(F)(F)F)cc(C(F)(F)F)c2)c2ncc(OC)cn2)C[C@H](Cc2ccccc2)N1C(=O)OC(C)(C)C` (racemic) here?
**A.** Its IC50 is 0.071 µM.

**Q.** With `CC[C@@H]1C[C@H](N(Cc2cc(OC)cc(C(F)(F)F)c2)c2ncc(Br)cn2)C[C@H](Cc2ccccc2)N1C(=O)OC(C)(C)C` (racemic) as the molecule, how does the IC50 [2] read?
**A.** The IC50 was over 10 µM.

**Q.** Which IC50 [2] does the source give for `CC[C@@H]1C[C@H](N(Cc2cc(C(F)(F)F)cc(C(F)(F)F)c2)c2ncc(N3CCOCC3)cn2)C[C@H](Cc2ccccc2)N1C(=O)OC(C)(C)C` (racemic) here?
**A.** The IC50 was 0.164 µM.

**Q.** For `CC[C@@H]1C[C@H](N(Cc2cc(C(F)(F)F)cc(C(F)(F)F)c2)C(=O)OC)C[C@H](Cc2ccccc2)N1C(=O)OC(C)(C)C` (racemic), which IC50 [2] is on record?
**A.** Its IC50 is 0.771 µM.
